Compounds with a hit are over-represented: about 3.1% of the library has one in this group of screens.
Apaf1 inhib = inhibitors of human Apaf-1 apoptosome, primary screen, biochemical, DEVD-Rh110 fluorescence, uHTS; Apoptotic protease-activating factor 1 (Homo sapiens), O14727; reconstituted apoptosome caspase-3 activity; inhibition, % at 20 µM; actives 0.71% (n = 330,000); AID 489030, 2010; active = inhibition of at least 40% at 20 µM;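 also: plate controls were DMSO wells for no effect and DEVD-CHO caspase inhibitor wells for full effect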
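System: reconstituted apoptosome with Apaf-1, cytochrome c, caspase-9, procaspase-3, dATP; Signal: Rh110 fluorescence intensity; Schedule: 30 min compound preincubation, 50 min activation, room temperature; Reagent: cytochrome c trigger plus (Z-DEVD)2-Rh110 caspase-3 substrate.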
SENP8 block-1 = SENP8 protease inhibitors, primary screen, biochemical, luminescence; Sentrin-specific protease 8 (Homo sapiens), Q96LD8; purified SENP8, Z-RLRGG-aminoluciferin cleavage; actives 1.2% (n = 330,000); AID 2540, 2010; inhibition, % at 10 µM; in the data active = inhibition above about 50%
SENP8 block-2 = human SENP8 protease inhibitors, primary screen, biochemical, fluorescence, Nedd8 protein substrate, uHTS. Sentrin-specific protease 8 (Homo sapiens), Q96LD8. recombinant SENP8. inhibition, % at 20 µM. actives 0.64% (n = 360,000); in the data active = inhibition mostly above about 40%, no sharp cut-off; inactive = mostly below about 27%
UBC13 polyUb = UBC13 polyubiquitin chain formation inhibitors, primary screen, biochemical, TR-FRET, uHTS. Ubiquitin-conjugating enzyme E2 N (Homo sapiens), P61088. inhibition, % at 20 µM. actives 0.47% (n = 330,000). AID 485273, 2010; in the data active = inhibition above about 45%, passing the limit was not always enough; inconclusive = no clear call, values can overlap the other calls
SENP7 inh = SENP7 protease inhibitors, primary screen, biochemical, luminescence, uHTS. recombinant SENP7, Z-RLRGG-aminoluciferin luminescence, 40 min. Sentrin-specific protease 7 (Homo sapiens), Q9BQF6. actives 1.5% (n = 330,000). inhibition, % at 5 µM. AID 434973, 2010;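 active = inhibition above about 50% at the single test dose, limit read from the data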;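 also: plate controls were DMSO with enzyme for no effect and no enzyme buffer wells for full effect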
SENP6 inh = SENP6 protease inhibitors, primary screen, biochemical, luminescence, uHTS; Sentrin-specific protease 6 (Homo sapiens), Q9GZR1; Recombinant SENP6 catalytic domain, aminoluciferin luminescence; inhibition, % at 10 µM; actives 1.8% (n = 330,000); AID 2599, 2010;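 active = inhibition above about 50% at the single tested dose, limit read from the data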;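 also: plate controls were DMSO wells with enzyme for no effect and DMSO wells lacking enzyme for full effect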
* = called active by the depositor; ? = inconclusive; . = not tested or not shown.

SMILES	Apaf1 inhib	SENP8 block-1	SENP8 block-2	UBC13 polyUb	SENP7 inh	SENP6 inh
O=C(c1[nH]c(C(F)(F)F)nc1-c1ccccc1)N1CCN(c2ncccn2)CC1	.	.	1.8	.	.	.
CC1(C(=O)Nc2cnc3ccccc3c2)CCN1C(=O)c1ccccc1CCc1ccccc1 (stereo not drawn)	.	.	9.7	.	.	.
CCOC(=O)C1(C)/C(=N/Nc2cccc(Cl)c2)C(=O)C(=O)N1c1ccccc1 (stereo not drawn)	22.4	8.8	43.1*	-115.9	3.5	-1.5
COc1ccc(NC(=O)Cn2c([N+](=O)[O-])cnc2C)c(OC)c1	.	.	19.2	.	.	.
COc1ccc(C(=O)N/C(=C/c2cccs2)C(=O)N2CCN(C)CC2)cc1	.	.	11.1	.	.	.
O=C1C=C(NCCc2cc(Br)c(O)c(Br)c2)C(=O)c2ncccc21	.	.	115.7*	.	.	.
O=C(C(O)c1ccccc1)N1CCN(S(=O)(=O)c2ccc(C(F)(F)F)cc2)CC1 (stereo not drawn)	.	.	20.5	.	.	.
CCOC(=O)[C@]12CCC=C1N(Cc1ccccc1)C(=O)[C@H](CC(=O)N1CCOCC1)C2	.	.	10.6	.	.	.
c1csc(-c2ccc3ccccc3n2)c1	-3.1	57.2*	-382.2	6.5	80.1*	76.4*
CCc1cc(=O)[nH]c(-n2[nH]c(-c3ccccc3)cc2=O)n1	0.8	-2.8	3.5	0.3	4.5	9.3
COc1ccc(C(=O)COC(=O)c2cccnc2SC)cc1	-9.2	29.2	2.8	4.5	70.5*	27.3
CCOc1ccc(NC2=CC(=O)C(=O)c3ccccc32)cc1	.	.	-185.7	.	.	.
CC(C)Cc1nnc(NC(=O)c2ccc(N3CCCC3=O)cc2)s1	-0.8	-2.4	-85.0	3.3	2.0	-5.6
O=C(NNc1nc2c(F)cccc2s1)c1cc(=O)c2ccccc2o1	23.6	94.2*	22.7	-33.4	73.6*	98.3*
CCC(=O)Nc1ccc(-c2ccc(N3CCC(C)CC3)nn2)cc1	8.1	0.6	-45.1	0.7	1.0	5.3
O=C(Nc1ccc([N+](=O)[O-])cc1Cl)c1cc(Cl)ccc1O	3.6	97.6*	11.9	-23.9	99.6*	98.9*
Cc1ccc2[nH]c(-c3cccc(F)c3)cc(=O)c2c1	-7.0	0.2	-141.8	4.7	-2.5	-9.0
Nc1nc2ccccc2n1C(=O)c1cccs1	4.6	58.3*	-44.7	8.6	74.2*	11.3
CCOC(=O)c1sc(NC(=O)c2ccc(OC(C)=O)cc2)nc1C	-2.8	68.2*	-52.9	17.2	99.1*	98.0*
O=C1C(NS(=O)(=O)c2ccc(Br)cc2)=C(N2CCCCC2)C(=O)c2ccccc21	36.5	2.4	63.6*	-32.1	5.3	24.9
Cc1cccc(C)c1NC(=O)C1(C)CN(S(C)(=O)=O)CC(=O)N1Cc1ccc2c(c1)OCO2 (stereo not drawn)	.	.	16.2	.	.	.
CC(C)(C)NC(=O)C1C(c2ccc(C(F)(F)F)cc2)=Nc2ccccc2N1C(=O)c1cccc(C(F)(F)F)c1 (stereo not drawn)	.	.	-7.3	.	.	.
CCCCCCCCN1C(=O)[C@H](CC(=O)N2CCN(C(=O)c3ccco3)CC2)C[C@@]2(C(=O)OC)CCCCC=C12	.	.	8.6	.	.	.
Nc1ccc(S(=O)(=O)Nc2nc(-c3ccccc3)cc(-c3ccccc3O)n2)cc1	.	.	25.4	.	.	.
Nc1cccc(C2=Nc3cccc4cccc(c34)N2)c1	.	.	45.7*	.	.	.
SMILES	Apaf1 inhib	SENP8 block-1	SENP8 block-2	UBC13 polyUb	SENP7 inh	SENP6 inh
O=C1NNC(c2ccccc2)=N/C1=C\c1ccccc1Cl	.	.	117.2*	.	.	.
CC(C)C(=O)N1CCN(c2ccc(NC(=O)c3cccs3)cc2)CC1	-0.6	-8.0	17.8	-3.0	-6.2	-9.7
Cc1ccc(O)c(N=CC2=C(O)c3ccccc3C2=O)c1	27.6	21.9	83.6*	-85.4	28.6	45.6
CCCN1/C(=C2/SC(=S)N(CC)C2=O)C=Cc2ccccc21	20.5	3.4	41.3*	-252.2	9.0	-2.3
COc1ccc(-[n+]2c(C)cc(/C=C3\Sc4ccccc4N3C)cc2C)cc1	17.6	4.0	43.4*	-73.5	8.1	0.0
CNC[C@H](CC1CCCCC1)NC[C@H](Cc1ccccc1)NCCC12CC3CC(CC(C3)C1)C2	73.6*	6.6	5.5	24.6	-2.0	-25.0
CCC(C)N(C(=O)COc1ccccc1C#N)C1CCS(=O)(=O)C1 (stereo not drawn)	-7.5	8.8	-0.4	-3.2	0.1	-0.7
CC(=O)N(/N=C1\Sc2ccccc2C1=O)c1ccccc1	.	.	73.8*	.	.	.
CC1CCC/C(=C\Nc2ccc(O)cc2)C1=O (stereo not drawn)	33.6	-11.0	7.7	0.0	15.2	13.8
COC(=O)c1sccc1NC(=O)/C=C/c1ccc(Cl)cc1	-10.4	57.8*	-40.0	3.3	94.7*	74.1*
O=c1ccn([C@@H]2O[C@H](CNCc3ccccc3OCc3ccc(Cl)cc3Cl)[C@@H](O)[C@H]2O)c(=O)[nH]1	.	.	15.9	.	.	.
COc1ccccc1NC(=O)Nc1ccc(C(=O)N2CCCCC2)cc1	-80.1	91.4*	11.0	13.4	97.4*	95.8*
Cc1cccc(C)c1NC(=O)c1csc([C@H]2C[C@H](O)[C@@H](CO)O2)n1	.	.	21.7	.	.	.
C(=N\Nc1nc2ccccc2s1)/c1ccc2c(c1)OCO2	9.5	55.1*	-237.5	-0.4	88.6*	66.7*
CC12CCC(/C(=C/NNc3ccc([N+](=O)[O-])cc3[N+](=O)[O-])C1=O)C2(C)C (stereo not drawn)	.	.	30.4*	.	.	.
CC1=NN(c2ccccc2)C(=O)/C1=C\c1cn(-c2ccccc2)nc1C	23.0	-3.3	28.7	-2.2	2.7	2.3
COc1ccccc1CNS(=O)(=O)c1ccc(-c2cc(C)no2)cc1	44.5*	2.1	14.3	5.0	-1.4	-15.4
O=C(O)c1cc(-c2ccc(/C=C3/SC(=S)N(Cc4ccccc4)C3=O)o2)ccc1Cl	.	.	28.5	.	.	.
C/C(=N\NC(=O)c1ccc(Br)cc1)C1C(=O)c2ccccc2C1=O	11.2	94.3*	17.7	-18.6	56.6*	97.2*
CCCn1c(/N=C/c2c[nH]c3ccccc23)nc2ccccc21	13.3	3.5	-6.8	13.1	11.9	8.4
Clc1ccc(-c2nnc3sc(Cc4cccs4)nn23)cc1	58.5*	2.2	-1.8	5.9	3.1	5.0
COc1ccc(-c2cn3cccc(C)c3n2)cc1F	-11.9	48.2	-298.0	7.4	60.0*	4.6
COc1ccc(/C=C2/C(=O)N(c3nc4ccccc4s3)N=C2CSc2ccc(Cl)cc2)cc1	29.0	1.6	40.0*	9.8	3.9	0.9
Cc1nc(SCC(=O)c2cc(C)n(C3CC3)c2C)c2ccccc2n1	.	.	-8.2	.	.	.
COc1ccc2nc(NNC(=O)c3cc(=O)c4ccccc4o3)sc2c1	23.6	22.5	-47.3	-48.9	-2.3	47.2

Compound activity as filed in PubChem BioAssay.
